Experimental findings from ChEMBL document CHEMBL1221273, “Addressing time-dependent CYP 3A4 inhibition observed in a novel series of substituted amino propanamide renin inhibitors, a case study” (Bioorg Med Chem Lett, 2010) are described below.

The target in data set [1] is T1, CYP3A4 (Homo sapiens, UniProt P08684). In words: Ratio of IC50 for human CYP3A4 without preincubation to IC50 for human CYP3A4 preincubated for 30 mins. The following applies: read-out: Ratio IC50. The method in brief:
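Human liver microsomes (0.25 mg/mL) were preincubated 0 or 30 min at 37 °C with compound (0.03–200 µM) and 1 mM NADPH in 125 mM phosphate buffer. Testosterone (500 µM) was then added for 15 min at 37 °C. Reactions were quenched with acetonitrile and 6β-hydroxytestosterone was measured by HPLC-MS/MS. IC50s were determined under each condition, and the shift is the ratio of the 0-min to the 30-min IC50.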

For a further data set, the system named is Canis familiaris. In words: Volume of distribution at steady state in Beagle dog at 3 mg/kg, po. In kind it is ADME, organism-based, Canis lupus familiaris. Also on record: dose 3 mg/kg, route oral. The note with it: in vivo.
For data set [2], the target named is T2, Renin (Homo sapiens, UniProt P00797).
T2 sequence (P00797 whole entry): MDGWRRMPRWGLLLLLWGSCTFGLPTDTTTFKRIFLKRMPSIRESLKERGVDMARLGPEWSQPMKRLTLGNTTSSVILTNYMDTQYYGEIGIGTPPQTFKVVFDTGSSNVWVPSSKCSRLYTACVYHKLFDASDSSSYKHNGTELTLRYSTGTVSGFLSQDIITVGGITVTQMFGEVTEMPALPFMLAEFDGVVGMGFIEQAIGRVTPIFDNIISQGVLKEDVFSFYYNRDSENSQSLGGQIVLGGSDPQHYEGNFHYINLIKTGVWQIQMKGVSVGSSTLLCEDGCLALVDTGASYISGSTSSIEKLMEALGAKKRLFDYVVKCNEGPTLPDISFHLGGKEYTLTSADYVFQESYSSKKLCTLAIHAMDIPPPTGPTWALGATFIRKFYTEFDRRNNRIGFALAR
The data set is described as follows: Inhibition of human recombinant renin in presence of pH 7.4 buffer. The procedure, abridged:
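Recombinant human renin (3 pg/µL) in PBS pH 7.4 with 1 mM EDTA and 0.1% BSA, premixed with human tetradecapeptide (1–14) substrate and hydroxyquinoline sulfate. Compounds were diluted in DMSO and added, then incubated 3 h at 37 °C. AngI accumulation was measured by immunoassay. % inhibition was computed for each concentration and IC50 obtained by curve fitting. Values are the mean of at least two replicates.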

Data set [3] in a line: Metabolic stability in human liver microsome assessed as compound remaining at 20 uM after 1 hr. In kind it is ADME. The note with it: liver microsomes, read-out: Stability. For orientation: Microsomes from liver hold many membrane-bound enzymes, among them those of drug oxidation.
A short description of data set [4]: Oral bioavailability in Sprague-Dawley rat at 30 mg/kg. In kind it is ADME, organism-based. The following applies: in vivo.
Data set [5] can be described thus: Clearance in Beagle dog at 3 mg/kg, po. In kind it is ADME, organism-based, Canis lupus familiaris. Also on record: dose 3 mg/kg, route oral. The following applies: in vivo.
Data set [6] relates to Rattus norvegicus. In words: Volume of distribution at steady state in Sprague-Dawley rat at 30 mg/kg, po. It is filed as ADME, organism-based. Also noted: dose 30 mg/kg, route oral. The note with it: in vivo.
Data set [7] concerns the target T2, Renin. The data set is described as follows: Inhibition of human recombinant renin in presence of plasma by immunoassay. In kind it is cell-free. The procedure, abridged:
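Pooled frozen human citrate plasma was spiked with recombinant human renin (150 pg/mL final). Compounds at various concentrations in DMSO were added to a 7:1 mix of plasma and anti-AngI trapping antibody (final antiserum 1:50,000) in Tris/EDTA pH 7.2, then incubated 2 h at 37 °C. AngI was read by immunoassay and IC50 fitted. Values are the mean of at least two replicates.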

Data set [8] can be described thus: Half life in Sprague-Dawley rat at 30 mg/kg, po. In kind it is ADME, organism-based. Also on record: dose 30 mg/kg, route oral. The following applies: in vivo.
For data set [9], the system named is Rattus norvegicus. In words: Antihypertensive activity in double transgenic rat hypertensive model assessed as reduction in blood pressure at 1 mg/kg, po. In kind it is functional.
Data set [10] addresses T1, CYP3A4. In words: Inhibition of CYP3A4 in human liver microsome at 3 uM. In kind it is ADME. The following applies: liver microsomes.
The nature of data set [11]: Intrinsic clearance in human liver microsome. In kind it is ADME. The note with it: liver microsomes. The method in brief: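 Compound (1 µM) was incubated at 37 °C with human liver microsomes (1 mg/mL) and an NADPH regenerating system in 125 mM phosphate buffer. Samples were quenched with acetonitrile at 2, 5, 10, 20, 45 and 75 min and parent loss was followed by HPLC-MS/MS. CLint was calculated from the initial elimination rate constant.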

Data set [12] can be described thus: Half life in Beagle dog at 3 mg/kg, po. In kind it is ADME, organism-based, Canis lupus familiaris. Also on record: dose 3 mg/kg, route oral. The note with it: in vivo.
Data set [13] deals with T3, Cytochrome P450 3A4 (Homo sapiens, UniProt P08684). In words: Inhibition of CYP3A4 in human liver microsome preincubated for 30 mins. In kind it is ADME, microsomes. The method in brief:
(§1)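 Human liver microsomes (0.25 mg/mL) pre-incubated 0 or 30 min at 37 °C with test compound (0.03–200 µM range as printed) and 1 mM NADPH in 125 mM phosphate buffer. Testosterone (500uM) then added as CYP3A substrate, 15 min further at 37 °C. Quenched with acetonitrile, centrifuged, and 6b-hydroxytestosterone formation read by HPLC-MS/MS. IC50 averaged over at least two replicates.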

Data set [14] can be described thus: Clearance in Sprague-Dawley rat at 30 mg/kg, po. It is filed as ADME, organism-based. Also on record: dose 30 mg/kg, route oral. The note with it: in vivo.
Data set [15] in a line: Oral bioavailability in Beagle dog at 3 mg/kg. The note with it: in vivo. It is filed as ADME, organism-based, Canis lupus familiaris.
The nature of data set [16]: Metabolic stability in human liver microsome assessed as compound remaining at 50 uM after 1 hr. In kind it is ADME. The following applies: liver microsomes, read-out: Stability.
Data set [17] concerns the target T1, CYP3A4. In words: (§2) Inhibition of CYP3A4 in human liver microsome. In kind it is ADME, microsomes. The note with it: human, liver microsomes. The procedure, abridged:
as §1

For data set [18], the target named is T3, Cytochrome P450 3A4. The description is as §2. It is filed as ADME, microsomes. The procedure, abridged: as §1
For data set [19], the system named is Rattus norvegicus. The data set is described as follows: Antihypertensive activity in double transgenic rat hypertensive model assessed as time required to reduce blood pressure at 1 mg/kg, po. In kind it is functional.
Data set [20] has as its system Rattus norvegicus. In words: Antihypertensive activity in double transgenic rat hypertensive model assessed as time required to reduce blood pressure at 3 mg/kg, po. It is filed as functional.
Data set [21] concerns Rattus norvegicus. The data set is described as follows: Antihypertensive activity in double transgenic rat hypertensive model assessed as reduction in blood pressure at 3 mg/kg, po. It is filed as functional.

T3 sequence (P08684 whole entry): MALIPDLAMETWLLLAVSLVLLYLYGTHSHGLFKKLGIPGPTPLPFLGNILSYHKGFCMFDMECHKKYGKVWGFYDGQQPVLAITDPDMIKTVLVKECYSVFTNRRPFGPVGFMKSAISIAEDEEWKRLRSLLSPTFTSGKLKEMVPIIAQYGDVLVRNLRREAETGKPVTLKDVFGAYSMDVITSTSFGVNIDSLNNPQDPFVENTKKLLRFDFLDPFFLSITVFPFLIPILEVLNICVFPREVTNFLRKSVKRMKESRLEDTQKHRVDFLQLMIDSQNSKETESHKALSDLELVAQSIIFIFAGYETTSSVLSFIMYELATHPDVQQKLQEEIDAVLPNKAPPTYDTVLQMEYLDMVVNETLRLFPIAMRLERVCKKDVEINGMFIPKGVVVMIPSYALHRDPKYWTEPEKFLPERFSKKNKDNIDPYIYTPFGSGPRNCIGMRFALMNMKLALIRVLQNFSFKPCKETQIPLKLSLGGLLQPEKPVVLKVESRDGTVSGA
T1 sequence (P08684 whole entry): as above

Regarding `COCCc1ccc(Cl)c(CN(CC2CCC2)C(=O)[C@@H](CN)Cc2ccc(OCCOc3c(Cl)cc(C)cc3Cl)cc2)c1`, the IC50 shift on CYP3A4 [1] came to 130.
One may read the IC50 as the concentration that inhibits the measured activity by half. As a reminder, the bioavailability is dose-corrected exposure relative to a reference, in per cent. Read a high bioavailability as much systemic uptake. The term CL/F denotes clearance divided by bioavailability, as obtained after extravascular dosing. In general, half-life refers to the time in which the quantity being followed falls by half. Low values mean rapid decline, high ones slow decline. In general, inhibition refers to the relative decrease from the control value, in per cent. Lower therefore signals a weak effect. As usually defined, the CLint scaled is the rate of metabolic loss divided by the concentration. A low value points to slow turnover. By kinact is commonly meant the maximal first-order rate at which the target is inactivated. For orientation: Ki means the equilibrium dissociation constant of an inhibitor or competing ligand from its target. For `COCCCc1ccc(Cl)c(CN(C(=O)[C@@H](CN)Cc2ccc(OCCOc3c(Cl)cc(C)cc3Cl)cc2)C2CC2)c1`, the results for the Vdss in the data set on Canis familiaris and in the data set with Rattus norvegicus [6] were 8.4 L/kg and 12 L/kg, respectively. Moreover, the IC50 at Renin [2] was 0.09 nM; at Renin [7], 2.4 nM; on Cytochrome P450 3A4 [13], 120 nM; against Cytochrome P450 3A4 [18] it was 14 µM. Also, the remaining at 1 h, 20 µM in data set [3] turned out to be 94%. Besides, the bioavailability in data set [4] worked out at 41%; in [15], 32%. Further, the CL/F in data set [5] is 16 mL/min/kg; in data set [14], 35 mL/min/kg. The values for the half-life in data set [8] and in data set [12] were 360 min and 1020 min, respectively. Moreover, the Activity in the data set on Rattus norvegicus [9] was determined as 13 mmHg. Further, on CYP3A4 [10], the inhibition at 3 µM was 7%. Moreover, in data set [11], the intrinsic clearance (CLint scaled) stood at 15 mL/min/kg. The IC50 shift at CYP3A4 [1] turned out to be 110. Further, the remaining at 1 h, 50 µM in [16] worked out at 98%. Also, the maximal inactivation rate constant (kinact) on CYP3A4 [17] is 0.00157 s⁻¹. The Ki on Cytochrome P450 3A4 [18] was found to be 3.2 µM. Also, the Time with Rattus norvegicus [19] amounted to 24 h.
Take `COCCc1ccc(Cl)c(CN(C(=O)[C@@H](CN)Cc2ccc(OCCOc3c(Cl)cc(C)cc3Cl)cc2)C2CC2)c1`: the IC50 shift at CYP3A4 [1] is 110.
Regarding `Cc1cc(Cl)c(OCCOc2ccc(C[C@H](CN)C(=O)N(Cc3cc(CCCC#N)ccc3Cl)C3CC3)cc2)c(Cl)c1`, the Time in the data set with Rattus norvegicus [20] turned out to be 48 h. Besides, in the data set on Rattus norvegicus [21], the Activity worked out at 27 mmHg. In addition, at CYP3A4 [1], the IC50 shift worked out at 120.
In the case of `CC(=O)N(C)Cc1ccc(Cl)c(CN(C(=O)[C@@H](CN)Cc2ccc(OCCOc3c(Cl)cc(C)cc3Cl)cc2)C2CC2)c1`, on CYP3A4 [1], the IC50 shift stood at 35.
Same read-out and setting: with `Cc1cc(Cl)c(OCCOc2ccc(C[C@H](CN)C(=O)N(Cc3cc(CCS(C)(=O)=O)ccc3Cl)C3CC3)cc2)c(Cl)c1` the figure was 50; with `COCCCc1cc(CN(C(=O)[C@@H](CN)Cc2ccc(OCCOc3c(Cl)cc(C)cc3Cl)cc2)C2CC2)c(Cl)cn1`, 90; with `COCCCc1cc(CN(C(=O)[C@@H](CN)Cc2ccc(OCCOc3c(Cl)cc(C)cc3Cl)cc2)C2CC2)c(Cl)c[n+]1[O-]`, 70.
Regarding `COCCCc1cc(CN(C(=O)[C@@H](CN)Cc2ccc(OCCOc3c(Cl)cc(C)cc3Cl)cc2)C2CC2)c2ccccc2n1`, the IC50 shift on CYP3A4 [1] worked out at 120.
On the same count and under the same terms, with `Cc1cc(Cl)c(OCCOc2ccc(C[C@H](CN)C(=O)N(Cc3cc(CCCC#N)cc4cccnc34)C3CC3)cc2)c(Cl)c1` the figure was 140; with `COCCc1ccc(Cl)c(CN(C(=O)[C@H](Cc2ccc(OCCOc3c(Cl)cc(C)cc3Cl)cc2)[C@H](C)N)C2CC2)c1`, 60; with `COCCc1ccc(Cl)c(CN(C(=O)[C@H](Cc2ccc(OCCOc3c(Cl)cc(C)cc3Cl)cc2)C(N)=O)C2CC2)c1`, 55.
Same read-out and setting: for `COCCc1ccc(Cl)c(CN(C(=O)CCc2ccc(OCCOc3c(Cl)cc(C)cc3Cl)cc2)C2CC2)c1` the value was 40; for `COCCc1ccc(Cl)c(CN(C)C(=O)[C@@H](CN)Cc2ccc(OCCOc3c(Cl)cc(C)cc3Cl)cc2)c1`, 40; for `COCCc1ccc(Cl)c(CN(C(=O)[C@@H](CN)Cc2ccc(OCCOc3c(Cl)cc(C)cc3Cl)cc2)C2CCC2)c1`, 180.
Same read-out and setting: with `COCCc1ccc(Cl)c(CN(CC2CC2)C(=O)[C@@H](CN)Cc2ccc(OCCOc3c(Cl)cc(C)cc3Cl)cc2)c1` the figure was 100.
As to `COCCc1ccc(Cl)c(CN(C(=O)[C@@H](CN)Cc2ccccc2)C2CC2)c1`, at CYP3A4 [1], the IC50 shift stood at 120.
Same read-out and setting: for `COCCc1ccc(Cl)c(CN(C(=O)[C@@H](CN)Cc2ccc(CCOc3c(Cl)cc(C)cc3Cl)cc2)C2CC2)c1` the value was 60.
Regarding `COCCc1ccc(Cl)c(CN(C[C@@H](CN)Cc2ccc(OCCOc3c(Cl)cc(C)cc3Cl)cc2)C2CC2)c1`, the IC50 shift at CYP3A4 [1] is 5.8.
The same measure, in the same setting: for `COCCc1ccc(Cl)c(C[C@H](C[C@@H](CN)Cc2ccc(OCCOc3c(Cl)cc(C)cc3Cl)cc2)C2CC2)c1` the value was 3.5.
Still for that read-out and setting: for `COCCc1ccc(Cl)c(C[C@@H](C[C@@H](CN)Cc2ccc(OCCOc3c(Cl)cc(C)cc3Cl)cc2)C2CC2)c1` the value was 1.7.
`COCCCc1cc(CN(C(=O)[C@@H](CN)Cc2ccc(OCCOc3c(Cl)cc(C)cc3Cl)cc2)C2CC2)cc(OCCOC)c1`: on CYP3A4 [1], the IC50 shift was determined as 1.5.
Same read-out and setting: with `COCCCc1cc(CN(C(=O)[C@@H](CN)Cc2ccc(OCCOc3c(Cl)cc(C)cc3Cl)cc2)C2CC2)cc(OCCN2CCOCC2)c1` the figure was below 1.
